# Laboratory results: ChEMBL document CHEMBL1147082 (Proc Natl Acad Sci U S A, 2007)
# Active and inactive are the calls of the source. The calls are words filed in the database; no cut-off is given here.
# Tests used:
# [1] = species: Mus musculus; experiment: Toxicity in Swiss-Webster mouse assessed as increase in body fat after 28 days relative to control; format: organism-based; conditions: in vivo, 672 h
# Method in brief: (§1)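 Male Swiss–Webster mice, three months old, singly housed, 12-h light cycle, chow ad libitum. Oral treatment for 28 days with vehicle or 3, 10, 30 mg/kg. Percentage body fat measured by DEXA, compared against vehicle controls.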
# [2] = system: Mus musculus; experiment: Inhibition of collagen-induced arthritis in DBA/1 mouse at less than 3 mg/kg, po after 15 days; format: functional, organism-based; set-up: dose 3 mg/kg
# Method in brief: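 Female DBA/1 mice, 6–8 weeks old, acclimatized 10 days. Bovine type II collagen (stored at 4 mg/ml in 0.01 M acetic acid) with complete Freund's adjuvant given intradermally at tail base on days 1 and 7. Daily oral gavage days 17–31 (15 days). Limbs scored 0–4 for clinical arthritis signs; 10 mice/group. One-way ANOVA with Fisher's LSD, P < 0.05.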
# [3] = system: Mus musculus; experiment: Toxicity in Swiss-Webster mouse assessed as decrease in bone formation at 30 mg/kg after 28 days; format: organism-based; set-up: dose 30 mg/kg; conditions: in vivo, 672 h
# Method in brief: (§2)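 Male Swiss–Webster mice, three months old, singly housed on standard chow, dosed orally for 28 days (vehicle; 3, 10, 30 mg/kg). Alizarin red 30 mg/kg s.c. at baseline DXA and calcein 15 mg/kg s.c. at final DXA for labeling. Tibial cortical histomorphometry under epifluorescence. Periosteal BFR = double-labeled surface × MAR/periosteal perimeter.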
# [4] = biological target: T1, Progesterone receptor (Homo sapiens, UniProt P06401); experiment: Binding affinity to human recombinant progesterone-A receptor expressed in SF9 cells
# T1 sequence (P06401 whole entry): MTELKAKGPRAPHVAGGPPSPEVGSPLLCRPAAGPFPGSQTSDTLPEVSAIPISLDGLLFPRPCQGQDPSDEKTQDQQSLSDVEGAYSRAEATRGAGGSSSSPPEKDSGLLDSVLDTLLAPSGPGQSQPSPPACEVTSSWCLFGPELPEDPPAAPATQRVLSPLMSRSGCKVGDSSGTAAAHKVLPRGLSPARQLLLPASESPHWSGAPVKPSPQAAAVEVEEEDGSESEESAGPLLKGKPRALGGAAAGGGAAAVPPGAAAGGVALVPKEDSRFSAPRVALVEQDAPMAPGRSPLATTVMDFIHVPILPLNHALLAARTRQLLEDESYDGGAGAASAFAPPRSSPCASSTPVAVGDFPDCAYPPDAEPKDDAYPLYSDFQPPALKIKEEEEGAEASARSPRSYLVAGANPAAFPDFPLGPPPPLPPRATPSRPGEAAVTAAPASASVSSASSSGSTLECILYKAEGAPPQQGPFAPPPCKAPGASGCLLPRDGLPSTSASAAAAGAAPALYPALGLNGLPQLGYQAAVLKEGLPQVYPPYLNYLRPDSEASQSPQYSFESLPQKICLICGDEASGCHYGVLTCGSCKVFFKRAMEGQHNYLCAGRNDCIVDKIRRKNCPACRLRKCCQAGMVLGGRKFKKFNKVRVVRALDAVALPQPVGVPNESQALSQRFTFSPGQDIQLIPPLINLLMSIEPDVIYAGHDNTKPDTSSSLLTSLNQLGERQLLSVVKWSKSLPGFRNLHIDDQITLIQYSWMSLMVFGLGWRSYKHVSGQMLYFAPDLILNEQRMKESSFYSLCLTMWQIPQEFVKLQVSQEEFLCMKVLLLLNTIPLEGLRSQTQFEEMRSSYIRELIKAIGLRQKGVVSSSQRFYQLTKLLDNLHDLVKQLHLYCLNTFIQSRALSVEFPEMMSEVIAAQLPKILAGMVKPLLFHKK
# Method in brief: (§3)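 Receptor source: extracts of SF-9 insect cells infected with recombinant baculovirus expressing the indicated receptor. Affinity was measured in a labeled-hormone binding assay.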
# [5] = biological target: T2, Androgen receptor (Homo sapiens, UniProt P10275); experiment: Binding affinity to human recombinant androgen receptor expressed in SF9 cells; method in brief: as §3
# T2 sequence (P10275 whole entry): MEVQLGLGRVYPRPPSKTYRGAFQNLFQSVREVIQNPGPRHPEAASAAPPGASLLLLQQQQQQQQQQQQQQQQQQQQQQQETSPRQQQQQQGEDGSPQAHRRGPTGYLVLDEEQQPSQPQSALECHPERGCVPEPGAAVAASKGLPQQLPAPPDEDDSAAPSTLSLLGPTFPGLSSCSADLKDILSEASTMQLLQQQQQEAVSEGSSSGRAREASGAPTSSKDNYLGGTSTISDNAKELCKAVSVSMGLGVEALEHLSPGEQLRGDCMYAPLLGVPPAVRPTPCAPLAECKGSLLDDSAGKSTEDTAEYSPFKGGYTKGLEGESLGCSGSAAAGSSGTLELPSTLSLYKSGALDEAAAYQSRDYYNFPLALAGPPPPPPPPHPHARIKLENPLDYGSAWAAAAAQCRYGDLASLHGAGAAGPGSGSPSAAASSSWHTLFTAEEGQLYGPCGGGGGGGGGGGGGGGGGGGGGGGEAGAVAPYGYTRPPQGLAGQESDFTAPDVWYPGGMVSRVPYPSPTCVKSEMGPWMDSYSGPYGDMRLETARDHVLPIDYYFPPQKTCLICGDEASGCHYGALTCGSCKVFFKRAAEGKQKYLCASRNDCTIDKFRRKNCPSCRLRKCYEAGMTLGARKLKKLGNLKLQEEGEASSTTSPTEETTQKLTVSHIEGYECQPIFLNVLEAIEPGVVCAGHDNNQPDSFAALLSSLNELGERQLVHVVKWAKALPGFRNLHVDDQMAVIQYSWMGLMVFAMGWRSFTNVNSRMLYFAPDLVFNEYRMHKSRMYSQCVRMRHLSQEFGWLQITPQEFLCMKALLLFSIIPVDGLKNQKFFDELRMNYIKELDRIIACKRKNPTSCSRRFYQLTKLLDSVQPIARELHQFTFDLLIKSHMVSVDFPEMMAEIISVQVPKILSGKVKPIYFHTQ
# [6] = biological target: T3, Glucocorticoid receptor (Homo sapiens) (UniProt P04150); conditions: CV-1
# T3 sequence (whole entry): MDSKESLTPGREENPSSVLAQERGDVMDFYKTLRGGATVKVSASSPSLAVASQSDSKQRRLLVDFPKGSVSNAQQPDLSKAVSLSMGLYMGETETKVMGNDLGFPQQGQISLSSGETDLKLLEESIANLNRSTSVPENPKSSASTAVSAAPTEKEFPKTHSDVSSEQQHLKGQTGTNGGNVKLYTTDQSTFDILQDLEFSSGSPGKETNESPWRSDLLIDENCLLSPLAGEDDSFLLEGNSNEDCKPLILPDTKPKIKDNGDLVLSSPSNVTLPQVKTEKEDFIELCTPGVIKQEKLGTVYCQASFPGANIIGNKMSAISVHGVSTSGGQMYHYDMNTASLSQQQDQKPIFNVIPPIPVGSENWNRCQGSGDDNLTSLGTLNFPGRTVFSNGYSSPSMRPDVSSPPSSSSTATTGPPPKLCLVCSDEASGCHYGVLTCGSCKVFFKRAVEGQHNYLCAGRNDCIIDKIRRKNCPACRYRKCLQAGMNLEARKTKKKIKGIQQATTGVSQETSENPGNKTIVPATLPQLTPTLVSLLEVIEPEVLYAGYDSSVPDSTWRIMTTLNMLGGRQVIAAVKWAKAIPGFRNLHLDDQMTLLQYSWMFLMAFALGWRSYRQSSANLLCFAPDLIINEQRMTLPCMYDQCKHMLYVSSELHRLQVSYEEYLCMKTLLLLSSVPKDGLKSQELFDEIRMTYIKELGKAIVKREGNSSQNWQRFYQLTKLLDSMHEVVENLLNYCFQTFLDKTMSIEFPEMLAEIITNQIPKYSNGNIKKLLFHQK
# [7] = system: Mus musculus; experiment: Toxicity in Swiss-Webster mouse assessed as increase in body fat at 10 mg/kg after 28 days; format: organism-based; set-up: dose 10 mg/kg; conditions: in vivo, 672 h; method in brief: as §1
# [8] = biological target: T4, Glucocorticoid receptor (Rattus norvegicus) (UniProt P06536); experiment: Activity at endogenous glucocorticoid receptor in rat H42E liver cells assessed as increase in transcriptional activation of pyruvate dehydrogenase kinase at 0.1 uM after 24 hrs by RT-PCR; format: cell-based
# T4 sequence (whole entry): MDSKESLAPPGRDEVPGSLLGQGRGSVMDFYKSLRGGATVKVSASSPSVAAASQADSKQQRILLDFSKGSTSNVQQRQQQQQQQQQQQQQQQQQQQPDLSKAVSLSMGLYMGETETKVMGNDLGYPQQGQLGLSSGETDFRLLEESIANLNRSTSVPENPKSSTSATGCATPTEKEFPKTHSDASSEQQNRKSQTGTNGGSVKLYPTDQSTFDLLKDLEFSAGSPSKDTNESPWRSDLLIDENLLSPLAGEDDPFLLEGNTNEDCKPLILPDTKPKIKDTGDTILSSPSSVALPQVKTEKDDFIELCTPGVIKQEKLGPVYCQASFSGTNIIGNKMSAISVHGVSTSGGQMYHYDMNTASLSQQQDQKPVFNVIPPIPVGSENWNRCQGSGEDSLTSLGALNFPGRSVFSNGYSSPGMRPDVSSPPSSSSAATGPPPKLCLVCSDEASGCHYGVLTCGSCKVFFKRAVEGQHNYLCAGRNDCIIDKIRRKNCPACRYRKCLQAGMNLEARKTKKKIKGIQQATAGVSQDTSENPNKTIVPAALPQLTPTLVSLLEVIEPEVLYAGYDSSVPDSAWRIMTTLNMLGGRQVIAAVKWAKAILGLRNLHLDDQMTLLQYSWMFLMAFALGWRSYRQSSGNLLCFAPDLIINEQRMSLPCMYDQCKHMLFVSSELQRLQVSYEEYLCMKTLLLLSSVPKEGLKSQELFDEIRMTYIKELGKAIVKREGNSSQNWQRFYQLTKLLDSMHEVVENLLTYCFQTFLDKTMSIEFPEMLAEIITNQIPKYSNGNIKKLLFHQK
# Method in brief: (§4)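 H4IIE rat liver cells (endogenous GR) kept in 10% FBS, seeded overnight at 3.5 × 10^5 cells/well, then given vehicle or compound in 10% dextran/charcoal-treated FBS for 24 h. RNA extracted, first-strand cDNA made, real-time PCR run (40 cycles). Target signal divided by 36B4 control gene. Triplicate biological samples and triplicate assays per dose; one-way ANOVA with Dunnett's method.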
# [9] = biological target: T4, Glucocorticoid receptor (Rattus norvegicus); experiment: Activity at endogenous glucocorticoid receptor in rat H42E liver cells assessed as increase in transcriptional activation of phosphoenol pyruvate carboxykinase at 0.01 uM after 24 hrs by RT-PCR; format: cell-based; method in brief: as §4
# [10] = system: Mus musculus; experiment: Toxicity in Swiss-Webster mouse assessed as decrease in bone formation at 10 mg/kg after 28 days; format: organism-based; set-up: dose 10 mg/kg; conditions: in vivo, 672 h; method in brief: as §2
# [11] = system: Mus musculus; experiment: Toxicity in Swiss-Webster mouse assessed as increase in body fat at 30 mg/kg after 28 days; format: organism-based; set-up: dose 30 mg/kg; conditions: in vivo, 672 h; method in brief: as §1
# [12] = system: Mus musculus; experiment: Toxicity in Swiss-Webster mouse assessed as decrease in bone formation at 3 mg/kg after 28 days; format: organism-based; set-up: dose 3 mg/kg; conditions: in vivo, 672 h; method in brief: as §2
Compound,Activity [1],Activity [2],Activity [3],Ki [4],Ki [5],ED50 [6],Activity [7],Activity [8],Activity [9],Activity [10],Activity [11],Activity [12]
COc1c(O)ccc2c1-c1ccc3c(c1/C(=C/c1cccc(C)c1F)O2)C(C)=CC(C)(C)N3,Toxic,Active,Toxic,866 nM,910 nM,,,,,,,
C[C@@H]1C[C@H]2[C@@H]3CCC4=CC(=O)C=C[C@]4(C)[C@@]3(F)[C@@H](O)C[C@]2(C)[C@@]1(O)C(=O)CO,,,,,,0.1 nM,,,,,,
C[C@]12C=CC(=O)C=C1CC[C@@H]1[C@@H]2[C@@H](O)C[C@@]2(C)[C@H]1CC[C@]2(O)C(=O)CO [PREDNISOLONE],,Active,Toxic,,,4 nM,Toxic,Active,Active,Toxic,Toxic,Toxic
